Measurements from ChEMBL document CHEMBL3856209, “Novel pyrazolopyridine derivatives as potential angiogenesis inhibitors: Synthesis, biological evaluation and transcriptome-based mechanistic analysis” (Eur J Med Chem, 2016).
Calls of active or inactive are those of the source.

What was measured:
HUVEC [1] = assay: Effect on CCNA2 gene expression in serum-starved HUVEC after 24 hrs by microarray analysis relative to control; assay type: functional, Homo sapiens
Procedure, shortened: (§1)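 Confluent serum-starved HUVEC (primary, pooled from 3–5 donors, passage ≤4) treated with 2 μM compound or DMSO vehicle in 2.5% FBS for 6 h or 24 h. Total RNA hybridized to Illumina Human-HT12 arrays, background-corrected, vst-transformed and rsn-normalized. Differential expression versus DMSO by moderated paired t-test (p < 0.05, |log2 fold change| > 0.5).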

HUVEC [2] = assay: Effect on CYP26B1 gene expression in serum-starved HUVEC after 6 hrs by microarray analysis relative to control; assay type: functional, Homo sapiens
Procedure, shortened: (§2)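 Confluent, serum-starved HUVEC (pooled from 3–5 donors, passage ≤4) treated with 2 μM compound or vehicle with 2.5% FBS for 6 h or 24 h. Total RNA hybridized to Illumina Human-HT12 arrays. Data were background-corrected, vst-transformed and rsn-normalized. Hits called by moderated paired t-test versus DMSO-treated cells, p < 0.05 and log2 fold change >|0.5|.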

HUVEC [3] = assay: Effect on ERAP2 gene expression in serum-starved HUVEC after 6 hrs by microarray analysis relative to control; assay type: functional, Homo sapiens; procedure, shortened: as §2
HUVEC [4] = assay: Effect on HECW2 gene expression in serum-starved HUVEC after 6 hrs by microarray analysis relative to control; assay type: functional, Homo sapiens; procedure, shortened: as §2
[5] = Upregulation of MSMO1 gene expression in serum-starved HUVEC at 2 uM after 24 hrs by qRT-PCR analysis; assay type: functional, cell-based; details: Homo sapiens
HUVEC [6] = assay: Effect on BIRC5 gene expression in serum-starved HUVEC after 24 hrs by microarray analysis relative to control; assay type: functional, Homo sapiens
Procedure, shortened: (§3)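 Serum-starved confluent HUVEC treated with 2 μM compound or DMSO in 2.5% FBS for 6 h or 24 h; RNA hybridized to Illumina Human-HT12 arrays. Data background-corrected, vst-transformed and rsn-normalized. Differential probes called by moderated paired t-test (limma) at p < 0.05 and log2 fold change >|0.5| vs DMSO.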

HUVEC [7] = assay: Effect on LDLR gene expression in serum-starved HUVEC after 6 hrs by microarray analysis relative to control; assay type: functional, Homo sapiens
Procedure, shortened: (§4)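 Serum-starved confluent HUVEC (pooled from 3–5 donors, passage ≤4) were treated with 2 μM compound or vehicle in 2.5% FBS for 6 h or 24 h, and total RNA was isolated. Hybridization was on Illumina Human-HT12. Data were processed with bgAdjust, vst and rsn normalization. Changes versus DMSO were called by moderated paired t-test at p < 0.05 and |log2 fold change| > 0.5.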

HUVEC [8] = assay: Effect on CTSH gene expression in serum-starved HUVEC after 24 hrs by microarray analysis relative to control; assay type: functional, Homo sapiens; procedure, shortened: as §2
HUVEC [9] = assay: Effect on LSS gene expression in serum-starved HUVEC after 6 hrs by microarray analysis relative to control; assay type: functional, Homo sapiens
HUVEC [10] = assay: Effect on RDH11 gene expression in serum-starved HUVEC after 24 hrs by microarray analysis relative to control; assay type: functional, Homo sapiens
HUVEC [11] = assay: Effect on MYLIP gene expression in serum-starved HUVEC after 24 hrs by microarray analysis relative to control; assay type: functional, Homo sapiens; procedure, shortened: as §4
HUVEC [12] = assay: Effect on SPC24 gene expression in serum-starved HUVEC after 6 hrs by microarray analysis relative to control; assay type: functional, Homo sapiens; procedure, shortened: as §1
HUVEC [13] = assay: Effect on CENPF gene expression in serum-starved HUVEC after 24 hrs by microarray analysis relative to control; assay type: functional, Homo sapiens
Procedure, shortened: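 Serum-starved confluent HUVEC (primary, pooled from 3–5 donors, passage ≤4) treated with 2 μM test compound or DMSO vehicle (working dilutions ≤0.1% v/v) in presence of 2.5% FBS for 6 h or 24 h; total RNA hybridized to Illumina Human-HT12 arrays; background correction, vst, rsn normalization; moderated paired t-test versus DMSO, thresholds p < 0.05 and log2 fold change >|0.5|.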

[14] = Downregulation of CCNB2 gene expression in serum-starved HUVEC at 2 uM after 24 hrs by qRT-PCR analysis; assay type: functional, cell-based; details: Homo sapiens
Procedure, shortened: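 Serum-starved confluent HUVEC treated with 2 μM compound or vehicle in 2.5% FBS for 24 h. Total RNA isolated and qRT-PCR run in triplicate (95 °C 5 min; 40 cycles of 95 °C 5 s, 58 °C 20 s, 72 °C 5 s), normalized to RPS18S. Fold change vs control, n = 3.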

HUVEC [15] = assay: Effect on GLIPR1 gene expression in serum-starved HUVEC after 6 hrs by microarray analysis relative to control; assay type: functional, Homo sapiens; procedure, shortened: as §2
HUVEC [16] = assay: Effect on CDC25C gene expression in serum-starved HUVEC after 6 hrs by microarray analysis relative to control; assay type: functional, Homo sapiens; procedure, shortened: as §1
HUVEC (Homo sapiens) = assay: Antiproliferative activity against human HUVEC cells assessed as decrease in VEGF-165-induced cell growth at 0.5 to 2 uM after 24 to 48 hrs by CyQUANT cell proliferation assay
HUVEC [17] = assay: Effect on KIF11 gene expression in serum-starved HUVEC after 6 hrs by microarray analysis relative to control; assay type: functional, Homo sapiens; procedure, shortened: as §2
HUVEC [18] = assay: Effect on ABCA1 gene expression in serum-starved HUVEC after 6 hrs by microarray analysis relative to control; assay type: functional, Homo sapiens; procedure, shortened: as §1
HUVEC [19] = assay: Effect on TUBB4B gene expression in serum-starved HUVEC after 6 hrs by microarray analysis relative to control; assay type: functional, Homo sapiens
HUVEC [20] = assay: Effect on RNU1-28P gene expression in serum-starved HUVEC after 6 hrs by microarray analysis relative to control; assay type: functional, Homo sapiens
HUVEC [21] = assay: Effect on NEDD9 gene expression in serum-starved HUVEC after 24 hrs by microarray analysis relative to control; assay type: functional, Homo sapiens; procedure, shortened: as §4
HUVEC [22] = assay: Effect on KRT18P55 gene expression in serum-starved HUVEC after 6 hrs by microarray analysis relative to control; assay type: functional, Homo sapiens; procedure, shortened: as §4
HUVEC [23] = assay: Effect on ERAP2 gene expression in serum-starved HUVEC after 24 hrs by microarray analysis relative to control; assay type: functional, Homo sapiens; procedure, shortened: as §2
HUVEC [24] = assay: Effect on DLGAP5 gene expression in serum-starved HUVEC after 6 hrs by microarray analysis relative to control; assay type: functional, Homo sapiens; procedure, shortened: as §2
HUVEC [25] = assay: Effect on MYO10 gene expression in serum-starved HUVEC after 24 hrs by microarray analysis relative to control; assay type: functional, Homo sapiens; procedure, shortened: as §4
HUVEC [26] = assay: Effect on UHRF1 gene expression in serum-starved HUVEC after 6 hrs by microarray analysis relative to control; assay type: functional, Homo sapiens
HUVEC [27] = assay: Effect on DLC1 gene expression in serum-starved HUVEC after 24 hrs by microarray analysis relative to control; assay type: functional, Homo sapiens; procedure, shortened: as §2
HUVEC [28] = assay: Effect on CKS1B gene expression in serum-starved HUVEC after 24 hrs by microarray analysis relative to control; assay type: functional, Homo sapiens; procedure, shortened: as §3
HUVEC [29] = assay: Effect on MBNL2 gene expression in serum-starved HUVEC after 6 hrs by microarray analysis relative to control; assay type: functional, Homo sapiens; procedure, shortened: as §4
HUVEC [30] = assay: Effect on SIVA1 gene expression in serum-starved HUVEC after 6 hrs by microarray analysis relative to control; assay type: functional, Homo sapiens
HUVEC [31] = assay: Effect on CENPA gene expression in serum-starved HUVEC after 6 hrs by microarray analysis relative to control; assay type: functional, Homo sapiens; procedure, shortened: as §3
HUVEC [32] = assay: Effect on ZWINT gene expression in serum-starved HUVEC after 24 hrs by microarray analysis relative to control; assay type: functional, Homo sapiens; procedure, shortened: as §1
HUVEC [33] = assay: Effect on CKS1B gene expression in serum-starved HUVEC after 6 hrs by microarray analysis relative to control; assay type: functional, Homo sapiens; procedure, shortened: as §3

SMILES: COc1ccc(Cn2nc(-c3ccccc3)c3cc(Nc4ccc(N5CCN(C)CC5)cc4)nc(N4CCN(C)CC4)c32)cc1
- fold change (FC) (HUVEC [1]): -0.7529
- log2FC (HUVEC [2]): -0.3941
- fold change (FC) (HUVEC [3]): 0.5068
- fold change (FC) (HUVEC [4]): 0.4559
- Activity [5]: Active
- log2FC (HUVEC [6]): -0.6896
- fold change (FC) (HUVEC [7]): 0.9404
- log2FC (HUVEC [8]): -0.6409
- fold change (FC) (HUVEC [9]): 0.4912
- log2FC (HUVEC [10]): 0.6682
- log2FC (HUVEC [11]): -0.2675
- log2FC (HUVEC [12]): -0.1032
- fold change (FC) (HUVEC [13]): -0.7151
- Activity [14]: Active
- fold change (FC) (HUVEC [15]): 0.1533
- fold change (FC) (HUVEC [16]): -0.0013
- Activity (HUVEC (Homo sapiens)): Active
- fold change (FC) (HUVEC [17]): 0.073
- fold change (FC) (HUVEC [18]): 0.0783
- fold change (FC) (HUVEC [19]): -0.206
- log2FC (HUVEC [20]): -0.7994
- log2FC (HUVEC [21]): 0.6094
- log2FC (HUVEC [22]): -0.0175
- log2FC (HUVEC [23]): 0.0121
- fold change (FC) (HUVEC [24]): 0.1107
- log2FC (HUVEC [25]): 0.507
- fold change (FC) (HUVEC [26]): 0.012

SMILES: COc1ccc(Cn2nc(-c3ccccc3)c3cc(Nc4ccc(N5CCN(C)CC5)cc4)nc(N4CCNCC4)c32)cc1
- log2FC (HUVEC [27]): 0.5215
- log2FC (HUVEC [24]): 0.2579

SMILES: COc1ccc(Cn2nc(-c3ccccc3)c3cc(Cl)nc(N4CCNCC4)c32)cc1
- log2FC (HUVEC [28]): -0.5699
- log2FC (HUVEC [29]): 0.2488
- fold change (FC) (HUVEC [3]): 0.5171
- log2FC (HUVEC [6]): -0.6034
- log2FC (HUVEC [27]): -0.0926
- log2FC (HUVEC [30]): -0.2087
- log2FC (HUVEC [12]): 0.1186
- Activity (HUVEC (Homo sapiens)): Active
- fold change (FC) (HUVEC [31]): 0.0058
- log2FC (HUVEC [32]): -0.5572
- log2FC (HUVEC [23]): 0.2703
- log2FC (HUVEC [33]): -0.0514
